The source made the active and inactive calls. The calls are words filed in the database; no cut-off is given here. *1 amine or outer side, *2 acyl side, *3 side chain or, on linkers, in order; H or OH if unused. Where a SMILES comes first, the peptide text is derived from it. Bridges are numbered along the chain shown (N, C = ends). [ ]: non-standard residue; d: D form. N(6-aminohexyl)Gly = O=C(CN(CCCCCCN[*:3])[*:1])[*:2]; NGly(3-aminopropyl) = O=C(CN(CCCN[*:3])[*:1])[*:2]; N(2-Aminoethyl)Gly = O=C(CN(CCN[*:3])[*:1])[*:2]; Heptanedioyl = O=C(CCCCCC(=O)[*:2])[*:1]; Adipoyl = O=C(CCCCC(=O)[*:2])[*:1]; Glutaryl = O=C(CCCC(=O)[*:2])[*:1]; Gly(N-2-aminoethyl) = NCCNCC(=O)O; Cha = N[C@@H](CC1CCCCC1)C(=O)O; Gly(N(CH2)3NH2) = NCCCNCC(=O)O; Suc = O=C(CCC(=O)[*:2])[*:1]; hLeu = CC(C)CC[C@H](N)C(=O)O; Nva = CCC[C@H](N)C(=O)O; Dap = NC[C@H](N)C(=O)O; CO = O=C([*:1])[*:2]; Nlys = NCCCCNCC(=O)O

Broadly, the inhibition is the relative decrease from the control value, in per cent.

The target in this experiment is RAC-alpha serine/threonine-protein kinase (Homo sapiens, UniProt P31749). Description: Inhibition of Akt using RPRTSSF peptide and [gamma32]ATP at 5 uM by cell-free radioactive assay relative to control. In short, it runs like this: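 Cell-free 32P kinase assay: HisΔPHPKBEEEFlag (0.005 units, one-step Ni-NTA partial purification), 50 mM Hepes pH 7.4, 0.1 mM EGTA, 0.1% 2-mercaptoethanol, 10 mM magnesium acetate, 3 μM RPRTSSF substrate, 10 μM [γ32P]ATP (1 μCi/well). Inhibitor at 5 μM. Activity loss expressed as percent of uninhibited reaction.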
Sequence of RAC-alpha serine/threonine-protein kinase (P31749 whole entry): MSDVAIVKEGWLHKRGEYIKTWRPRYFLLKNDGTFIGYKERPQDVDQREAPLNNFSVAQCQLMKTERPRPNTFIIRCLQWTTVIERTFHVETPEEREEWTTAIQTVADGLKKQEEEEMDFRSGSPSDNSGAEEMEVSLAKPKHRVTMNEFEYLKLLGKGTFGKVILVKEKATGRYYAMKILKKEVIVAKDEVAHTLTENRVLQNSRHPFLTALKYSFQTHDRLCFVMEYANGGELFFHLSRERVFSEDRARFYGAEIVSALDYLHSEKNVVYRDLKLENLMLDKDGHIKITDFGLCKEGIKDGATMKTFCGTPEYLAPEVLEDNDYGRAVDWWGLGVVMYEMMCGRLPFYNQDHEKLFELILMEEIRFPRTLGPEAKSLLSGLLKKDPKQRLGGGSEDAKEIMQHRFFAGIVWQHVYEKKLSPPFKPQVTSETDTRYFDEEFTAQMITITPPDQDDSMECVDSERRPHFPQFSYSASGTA
As for `CCC[C@H](NC(=O)[C@H](CCCNC(=N)N)NC(=O)[C@@H](CCCCN)NC(=O)[C@@H](N)CCCNC(=N)N)C(=O)N[C@@H](Cc1ccc(O)cc1)C(=O)N[C@@H](CN)C(=O)N[C@@H](CCC(C)C)C(N)=O`, the inhibition amounted to 27%.

For the molecule `CCC[C@@H]1NC(=O)[C@H](CCCNC(=N)N)NC(=O)[C@@H]2CCCN2C(=O)[C@H](CCCNC(=N)N)NC(=O)CCC(=O)NCCCCN(CC(N)=O)C(=O)[C@H](CCC(C)C)NC(=O)[C@H](CN)NC(=O)[C@H](Cc2ccc(O)cc2)NC1=O` (RPR[Nva]Y[Dap][hLeu][Nlys]-NH2; linker N-8 via Suc), the inhibition turned out to be 13%.

With `CCC[C@H](NC(=O)[C@H](CCCNC(=N)N)NC(=O)[C@H]1CCCN1C(=O)[C@@H](N)CCCNC(=N)N)C(=O)N[C@@H](Cc1ccc(O)cc1)C(=O)N[C@@H](CN)C(=O)N[C@@H](CCC(C)C)C(N)=O`, the inhibition result was “inactive”.

Take `CCC[C@@H]1NC(=O)[C@H](CCCNC(=N)N)NC(=O)[C@@H]2CCCN2C(=O)[C@H](CCCNC(=N)N)NC(=O)CCCCC(=O)NCCCCN(CC(N)=O)C(=O)[C@H](CCC(C)C)NC(=O)[C@H](CN)NC(=O)[C@H](Cc2ccc(O)cc2)NC1=O` (RPR[Nva]Y[Dap][hLeu][Nlys]-NH2; linker N-8 via Adipoyl): the inhibition was 18%.

Turning to `CCC[C@H](NC(=O)[C@H](CCCNC(=N)N)NC(=O)[C@H](Cc1ccc(O)cc1)NC(=O)[C@@H](N)CCCNC(=N)N)C(=O)N[C@@H](Cc1ccc(O)cc1)C(=O)N[C@@H](CN)C(=O)N[C@@H](CCC(C)C)C(N)=O`, the inhibition was found to be 74%.

In the case of `CCC[C@H](NC(=O)[C@H](CCCNC(=N)N)NC(=O)CNCCN)C(=O)N[C@@H](Cc1ccc(O)cc1)C(=O)N[C@@H](CN)C(=O)N[C@@H](CCC(C)C)C(=O)N(CCN)CC(N)=O` (H-[Gly(N-2-aminoethyl)]R[Nva]Y[Dap][hLeu][Gly(N-2-aminoethyl)]-NH2), the inhibition is 67%.

Consider `CCC[C@H](NC(=O)[C@H](CCCNC(=N)N)NC(=O)[C@H](CC1CCCCC1)NC(=O)[C@@H](N)CCCNC(=N)N)C(=O)N[C@@H](Cc1ccc(O)cc1)C(=O)N[C@@H](CN)C(=O)N[C@@H](CCC(C)C)C(N)=O` (H-R[Cha]R[Nva]Y[Dap][hLeu]-NH2), for which the inhibition was 85%.

Regarding `CCC[C@H](NC(=O)[C@H](CCCNC(=N)N)NC(=O)[C@H](CCCCN)NC(=O)[C@@H](N)CCCNC(=N)N)C(=O)N[C@@H](Cc1ccc(O)cc1)C(=O)N[C@@H](CN)C(=O)N[C@@H](CCC(C)C)C(N)=O`, the inhibition stood at 92%.

In the case of `CCC[C@@H]1NC(=O)[C@H](CCCNC(=N)N)NC(=O)CN(C(=O)[C@@H](N)CCCNC(=N)N)CCCCCCNC(=O)NCCN(CC(N)=O)C(=O)[C@H](CCC(C)C)NC(=O)[C@H](CN)NC(=O)[C@H](Cc2ccc(O)cc2)NC1=O` (H-R[N(6-aminohexyl)Gly]R[Nva]Y[Dap][hLeu][N(2-Aminoethyl)Gly]-NH2; linker 2-8 via CO), the inhibition was determined as 68%.

On to `CCC[C@H](NC(=O)[C@H](CCCNC(=N)N)NC(=O)[C@@H](Cc1ccc(O)cc1)NC(=O)[C@@H](N)CCCNC(=N)N)C(=O)N[C@@H](Cc1ccc(O)cc1)C(=O)N[C@@H](CN)C(=O)N[C@@H](CCC(C)C)C(N)=O`, for which the inhibition entry is “inactive”.

Regarding `CCC[C@H](NC(=O)[C@H](CCCNC(=N)N)NC(=O)CNCCCCN)C(=O)N[C@@H](Cc1ccc(O)cc1)C(=O)N[C@@H](CN)C(=O)N[C@@H](CCC(C)C)C(=O)N(CCN)CC(N)=O` (H-[Nlys]R[Nva]Y[Dap][hLeu][Gly(N-2-aminoethyl)]-NH2), the inhibition stood at 66%.

On to `CCC[C@@H]1NC(=O)[C@H](CCCNC(=N)N)NC(=O)CN(C(=O)[C@@H](N)CCCNC(=N)N)CCCCCCNC(=O)NCCCCCCN(CC(N)=O)C(=O)[C@H](CCC(C)C)NC(=O)[C@H](CN)NC(=O)[C@H](Cc2ccc(O)cc2)NC1=O` (H-R[N(6-aminohexyl)Gly]R[Nva]Y[Dap][hLeu][N(6-aminohexyl)Gly]-NH2; linker 2-8 via CO), for which the inhibition was 39%.

Regarding `CCC[C@@H]1NC(=O)[C@H](CCCNC(=N)N)NC(=O)CN(C(=O)[C@@H](N)CCCNC(=N)N)CCCNC(=O)NCCCCN(CC(N)=O)C(=O)[C@H](CCC(C)C)NC(=O)[C@H](CN)NC(=O)[C@H](Cc2ccc(O)cc2)NC1=O` (H-R[NGly(3-aminopropyl)]R[Nva]Y[Dap][hLeu][Nlys]-NH2; linker 2-8 via CO), the inhibition worked out at 92%.

`CCC[C@@H]1NC(=O)[C@H](CCCNC(=N)N)NC(=O)CN(C(=O)[C@@H](N)CCCNC(=N)N)CCNC(=O)NCCCCN(CC(N)=O)C(=O)[C@H](CCC(C)C)NC(=O)[C@H](CN)NC(=O)[C@H](Cc2ccc(O)cc2)NC1=O` (H-R[N(2-Aminoethyl)Gly]R[Nva]Y[Dap][hLeu][Nlys]-NH2; linker 2-8 via CO): the inhibition was determined as 98%.

`CCC[C@H](NC(=O)[C@H](CCCNC(=N)N)NC(=O)CNCCCN)C(=O)N[C@@H](Cc1ccc(O)cc1)C(=O)N[C@@H](CN)C(=O)N[C@@H](CCC(C)C)C(=O)N(CCN)CC(N)=O` (H-[Gly(N(CH2)3NH2)]R[Nva]Y[Dap][hLeu][Gly(N-2-aminoethyl)]-NH2): the inhibition was 63%.

`CCC[C@H](NC(=O)[C@H](CCCNC(=N)N)NC(=O)[C@H](C)NC(=O)[C@@H](N)CCCNC(=N)N)C(=O)N[C@@H](Cc1ccc(O)cc1)C(=O)N[C@@H](CN)C(=O)N[C@@H](CCC(C)C)C(N)=O`: the inhibition came out at 81%.

Regarding `CCC[C@@H]1NC(=O)[C@H](CCCNC(=N)N)NC(=O)CN(C(=O)[C@@H](N)CCCNC(=N)N)CCCCNC(=O)NCCCCCCN(CC(N)=O)C(=O)[C@H](CCC(C)C)NC(=O)[C@H](CN)NC(=O)[C@H](Cc2ccc(O)cc2)NC1=O` (H-R[Nlys]R[Nva]Y[Dap][hLeu][N(6-aminohexyl)Gly]-NH2; linker 2-8 via CO), the inhibition was 94%.

Take `CCC[C@H](NC(=O)[C@H](CCCNC(=N)N)NC(=O)[C@H](CC(=O)O)NC(=O)[C@@H](N)CCCNC(=N)N)C(=O)N[C@@H](Cc1ccc(O)cc1)C(=O)N[C@@H](CN)C(=O)N[C@@H](CCC(C)C)C(N)=O`: the inhibition stood at 68%.

Consider `CCC[C@@H]1NC(=O)[C@H](CCCNC(=N)N)NC(=O)CN(C(=O)[C@@H](N)CCCNC(=N)N)CCNC(=O)NCCN(CC(N)=O)C(=O)[C@H](CCC(C)C)NC(=O)[C@H](CN)NC(=O)[C@H](Cc2ccc(O)cc2)NC1=O` (H-R[N(2-Aminoethyl)Gly]R[Nva]Y[Dap][hLeu][N(2-Aminoethyl)Gly]-NH2; linker 2-8 via CO), for which the inhibition was 30%.

For the molecule `CCC[C@@H]1NC(=O)[C@H](CCCNC(=N)N)NC(=O)[C@@H]2CCCN2C(=O)[C@H](CCCNC(=N)N)NC(=O)CCCCCC(=O)NCCCCCCN(CC(N)=O)C(=O)[C@H](CCC(C)C)NC(=O)[C@H](CN)NC(=O)[C@H](Cc2ccc(O)cc2)NC1=O` (RPR[Nva]Y[Dap][hLeu][N(6-aminohexyl)Gly]-NH2; linker N-8 via Heptanedioyl), the inhibition worked out at 30%.

`CCC[C@H](NC(=O)[C@H](CCCNC(=N)N)NC(=O)[C@@H](CC(=O)O)NC(=O)[C@@H](N)CCCNC(=N)N)C(=O)N[C@@H](Cc1ccc(O)cc1)C(=O)N[C@@H](CN)C(=O)N[C@@H](CCC(C)C)C(N)=O`: the inhibition result was “inactive”.

Turning to `CCC[C@H](NC(=O)[C@H](CCCNC(=N)N)NC(=O)[C@@H](CN)NC(=O)[C@@H](N)CCCNC(=N)N)C(=O)N[C@@H](Cc1ccc(O)cc1)C(=O)N[C@@H](CN)C(=O)N[C@@H](CCC(C)C)C(N)=O`, the inhibition came out at 32%.

As for `CCC[C@@H]1NC(=O)[C@H](CCCNC(=N)N)NC(=O)[C@@H]2CCCN2C(=O)[C@H](CCCNC(=N)N)NC(=O)CCCCCC(=O)NCCCCN(CC(N)=O)C(=O)[C@H](CCC(C)C)NC(=O)[C@H](CN)NC(=O)[C@H](Cc2ccc(O)cc2)NC1=O` (RPR[Nva]Y[Dap][hLeu][Nlys]-NH2; linker N-8 via Heptanedioyl), the inhibition stood at 16%.

In the case of `CCC[C@@H]1NC(=O)[C@H](CCCNC(=N)N)NC(=O)[C@@H]2CCCN2C(=O)[C@H](CCCNC(=N)N)NC(=O)CCCC(=O)NCCCCN(CC(N)=O)C(=O)[C@H](CCC(C)C)NC(=O)[C@H](CN)NC(=O)[C@H](Cc2ccc(O)cc2)NC1=O` (RPR[Nva]Y[Dap][hLeu][Nlys]-NH2; linker N-8 via Glutaryl), the inhibition amounted to 14%.

As for `CCC[C@H](NC(=O)[C@H](CCCNC(=N)N)NC(=O)[C@H](CCC)NC(=O)[C@@H](N)CCCNC(=N)N)C(=O)N[C@@H](Cc1ccc(O)cc1)C(=O)N[C@@H](CN)C(=O)N[C@@H](CCC(C)C)C(N)=O` (H-R[Nva]R[Nva]Y[Dap][hLeu]-NH2), the inhibition was determined as 80%.

Regarding `CCC[C@H](NC(=O)[C@H](CCCNC(=N)N)NC(=O)[C@@H](C)NC(=O)[C@@H](N)CCCNC(=N)N)C(=O)N[C@@H](Cc1ccc(O)cc1)C(=O)N[C@@H](CN)C(=O)N[C@@H](CCC(C)C)C(N)=O`, the inhibition result was “inactive”.

On to `CCC[C@H](NC(=O)[C@H](CCCNC(=N)N)NC(=O)[C@@H](Cc1ccccc1)NC(=O)[C@@H](N)CCCNC(=N)N)C(=O)N[C@@H](Cc1ccc(O)cc1)C(=O)N[C@@H](CN)C(=O)N[C@@H](CCC(C)C)C(N)=O`, for which the inhibition entry is “inactive”.

For the molecule `CCC[C@H](NC(=O)[C@H](CCCNC(=N)N)NC(=O)[C@H](CN)NC(=O)[C@@H](N)CCCNC(=N)N)C(=O)N[C@@H](Cc1ccc(O)cc1)C(=O)N[C@@H](CN)C(=O)N[C@@H](CCC(C)C)C(N)=O`, the inhibition was 94%.

In the case of `CCC[C@H](NC(=O)[C@H](CCCNC(=N)N)NC(=O)[C@H](Cc1ccccc1)NC(=O)[C@@H](N)CCCNC(=N)N)C(=O)N[C@@H](Cc1ccc(O)cc1)C(=O)N[C@@H](CN)C(=O)N[C@@H](CCC(C)C)C(N)=O`, the inhibition came out at 60%.

Turning to `CCC[C@@H]1NC(=O)[C@H](CCCNC(=N)N)NC(=O)CN(C(=O)[C@@H](N)CCCNC(=N)N)CCCNC(=O)NCCN(CC(N)=O)C(=O)[C@H](CCC(C)C)NC(=O)[C@H](CN)NC(=O)[C@H](Cc2ccc(O)cc2)NC1=O` (H-R[NGly(3-aminopropyl)]R[Nva]Y[Dap][hLeu][N(2-Aminoethyl)Gly]-NH2; linker 2-8 via CO), the inhibition stood at 54%.

For the origin of these results see ChEMBL document CHEMBL1799953, “Backbone cyclic peptide inhibitors of protein kinase B (PKB/Akt)” (J Med Chem, 2011).
